Calls of active or inactive are those of the source. The calls are words filed in the database; no cut-off is given here.
Key:
[1] = biological target: Voltage-gated potassium channel, KQT; KCNQ2(Kv7.2)/KCNQ3(Kv7.3) (Homo sapiens, UniProt O43525+O43526); assay: Agonist activity at KCNQ2/KCNQ3 expressed in CHO cells assessed as increase in KCl-induced 86Rb+ efflux incubated for 10 mins prior to KCl-induction by liquid scintillation counting; format: functional, cell-based
[2] = biological target: Voltage-gated potassium channel, IKs; KCNQ1(Kv7.1)/KCNE1(MinK) (Homo sapiens, UniProt P15382+P51787); assay: Antagonist activity at KCNQ1/MINK expressed in CHO cells assessed as inhibition of KCl-induced 86Rb+ efflux incubated for 10 mins prior to KCl-induction by liquid scintillation counting; format: functional, cell-based
Voltage-gated potassium channel, IKs; KCNQ1(Kv7.1)/KCNE1(MinK), sequence (P51787 whole entry): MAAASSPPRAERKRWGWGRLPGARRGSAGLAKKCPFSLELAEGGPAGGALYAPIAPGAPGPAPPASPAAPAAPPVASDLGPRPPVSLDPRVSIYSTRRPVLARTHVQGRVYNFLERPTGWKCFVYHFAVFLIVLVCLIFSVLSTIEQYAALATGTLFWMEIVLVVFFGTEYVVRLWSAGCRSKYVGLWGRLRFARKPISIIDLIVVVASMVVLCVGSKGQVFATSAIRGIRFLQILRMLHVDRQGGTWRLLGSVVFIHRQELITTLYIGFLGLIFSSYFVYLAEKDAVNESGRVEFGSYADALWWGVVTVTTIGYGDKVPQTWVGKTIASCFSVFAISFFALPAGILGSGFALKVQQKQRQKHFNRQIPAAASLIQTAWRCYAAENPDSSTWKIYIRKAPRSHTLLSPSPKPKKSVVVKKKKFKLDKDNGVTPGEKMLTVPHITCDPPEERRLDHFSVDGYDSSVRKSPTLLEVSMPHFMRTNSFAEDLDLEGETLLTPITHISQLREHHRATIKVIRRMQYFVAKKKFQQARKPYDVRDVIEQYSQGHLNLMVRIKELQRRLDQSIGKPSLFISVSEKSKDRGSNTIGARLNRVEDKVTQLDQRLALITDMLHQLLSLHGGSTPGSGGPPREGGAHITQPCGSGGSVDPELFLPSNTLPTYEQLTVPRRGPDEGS

Rattus norvegicus [3] = assay: Toxicity in rat assessed as nonhemolytic anemia after 28 days administered with repeated doses; format: organism-based; conditions: in vivo, 672 h
Cynomolgus monkey = assay: Toxicity in cynomolgus monkey assessed as nonhemolytic anemia after 28 days administered with repeated doses; format: organism-based, Macaca fascicularis; conditions: in vivo, 672 h
Rattus norvegicus [4] = assay: Toxicity in po dosed rat assessed as nonhemolytic anemia after 14 days; format: organism-based; conditions: in vivo, 336 h
Rattus norvegicus [5] = assay: Antiepileptic activity in po dosed Wistar rat assessed as latency in maximum electric shock-induced hind limb extension administered 30 mins prior to electric shock-challenge measured up to 6 secs; format: functional; conditions: Hindlimb
Rattus norvegicus [6] = assay: Antiepileptic activity in po dosed Sprague-Dawley rat assessed as latency in PTZ-induced seizure administered 30 mins prior to PTZ-challenge measured up to 15 minutes; format: functional
[7] = biological target: Voltage-gated potassium channel KCNQ3/KCNQ5 (Homo sapiens, UniProt O43525+Q9NR82); assay: Agonist activity at KCNQ3/KCNQ5 expressed in CHO cells increase in KCl-induced 86Rb+ efflux incubated for 10 mins prior to KCl-induction by liquid scintillation counting; format: functional, cell-based
Voltage-gated potassium channel KCNQ3/KCNQ5, sequence (O43525 whole entry): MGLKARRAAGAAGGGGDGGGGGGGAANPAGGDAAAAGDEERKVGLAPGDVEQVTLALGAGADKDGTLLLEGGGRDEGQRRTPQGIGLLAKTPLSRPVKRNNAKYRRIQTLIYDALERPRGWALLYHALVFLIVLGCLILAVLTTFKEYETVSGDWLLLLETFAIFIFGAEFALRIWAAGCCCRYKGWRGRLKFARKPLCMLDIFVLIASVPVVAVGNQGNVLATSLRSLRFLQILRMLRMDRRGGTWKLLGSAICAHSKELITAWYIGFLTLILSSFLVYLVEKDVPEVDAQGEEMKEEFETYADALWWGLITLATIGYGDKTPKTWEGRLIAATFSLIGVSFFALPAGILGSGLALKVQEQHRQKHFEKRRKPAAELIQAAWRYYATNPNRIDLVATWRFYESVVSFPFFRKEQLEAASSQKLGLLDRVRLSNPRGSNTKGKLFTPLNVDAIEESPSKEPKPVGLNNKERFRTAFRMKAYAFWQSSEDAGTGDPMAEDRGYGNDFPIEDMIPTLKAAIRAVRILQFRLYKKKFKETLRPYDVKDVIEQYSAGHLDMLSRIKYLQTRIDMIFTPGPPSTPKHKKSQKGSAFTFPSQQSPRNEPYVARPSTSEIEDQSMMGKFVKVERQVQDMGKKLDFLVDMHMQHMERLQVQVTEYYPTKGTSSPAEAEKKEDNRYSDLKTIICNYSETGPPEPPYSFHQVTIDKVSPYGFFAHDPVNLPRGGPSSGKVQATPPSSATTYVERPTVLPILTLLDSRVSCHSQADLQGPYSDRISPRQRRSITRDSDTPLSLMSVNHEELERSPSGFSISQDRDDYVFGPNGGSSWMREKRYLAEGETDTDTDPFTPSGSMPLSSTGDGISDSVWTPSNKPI
Voltage-gated potassium channel KCNQ3/KCNQ5, sequence (Q9NR82 whole entry): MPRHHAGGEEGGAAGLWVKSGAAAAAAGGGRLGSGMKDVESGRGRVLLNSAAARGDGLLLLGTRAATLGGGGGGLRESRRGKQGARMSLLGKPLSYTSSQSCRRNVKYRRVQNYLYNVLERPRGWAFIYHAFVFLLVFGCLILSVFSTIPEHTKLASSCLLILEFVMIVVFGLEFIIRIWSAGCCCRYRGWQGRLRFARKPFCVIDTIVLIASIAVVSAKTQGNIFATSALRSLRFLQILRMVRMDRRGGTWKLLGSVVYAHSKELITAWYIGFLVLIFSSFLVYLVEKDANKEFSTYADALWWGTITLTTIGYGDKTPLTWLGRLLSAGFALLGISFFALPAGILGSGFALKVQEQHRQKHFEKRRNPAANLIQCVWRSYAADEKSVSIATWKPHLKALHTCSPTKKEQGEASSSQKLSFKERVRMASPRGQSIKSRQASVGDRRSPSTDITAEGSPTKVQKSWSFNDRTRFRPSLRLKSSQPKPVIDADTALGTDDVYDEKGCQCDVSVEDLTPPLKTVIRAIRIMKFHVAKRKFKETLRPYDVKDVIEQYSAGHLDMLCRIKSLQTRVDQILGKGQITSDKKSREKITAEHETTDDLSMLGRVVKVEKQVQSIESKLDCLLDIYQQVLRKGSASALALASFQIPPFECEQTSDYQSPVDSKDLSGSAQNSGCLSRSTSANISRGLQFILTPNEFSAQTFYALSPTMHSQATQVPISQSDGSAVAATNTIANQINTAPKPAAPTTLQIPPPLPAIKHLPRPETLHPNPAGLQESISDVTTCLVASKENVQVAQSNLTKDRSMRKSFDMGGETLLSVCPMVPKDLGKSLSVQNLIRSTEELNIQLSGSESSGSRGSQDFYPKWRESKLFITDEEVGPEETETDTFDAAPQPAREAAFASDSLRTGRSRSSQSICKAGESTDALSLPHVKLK

[8] = Agonist activity at KCNQ expressed in CHO cells assessed as increase in KCl-induced 86Rb+ efflux incubated for 10 mins prior to KCl-induction by liquid scintillation; format: functional, cell-based
[9] = Selectivity ratio of EC50 for KCNQ3/KCNQ5 to EC50 for KCNQ2/KCNQ3
[10] = biological target: Voltage-gated inwardly rectifying potassium channel KCNH2 (Homo sapiens, UniProt Q12809); assay: Inhibition of human ERG
Voltage-gated inwardly rectifying potassium channel KCNH2, sequence (Q12809 whole entry): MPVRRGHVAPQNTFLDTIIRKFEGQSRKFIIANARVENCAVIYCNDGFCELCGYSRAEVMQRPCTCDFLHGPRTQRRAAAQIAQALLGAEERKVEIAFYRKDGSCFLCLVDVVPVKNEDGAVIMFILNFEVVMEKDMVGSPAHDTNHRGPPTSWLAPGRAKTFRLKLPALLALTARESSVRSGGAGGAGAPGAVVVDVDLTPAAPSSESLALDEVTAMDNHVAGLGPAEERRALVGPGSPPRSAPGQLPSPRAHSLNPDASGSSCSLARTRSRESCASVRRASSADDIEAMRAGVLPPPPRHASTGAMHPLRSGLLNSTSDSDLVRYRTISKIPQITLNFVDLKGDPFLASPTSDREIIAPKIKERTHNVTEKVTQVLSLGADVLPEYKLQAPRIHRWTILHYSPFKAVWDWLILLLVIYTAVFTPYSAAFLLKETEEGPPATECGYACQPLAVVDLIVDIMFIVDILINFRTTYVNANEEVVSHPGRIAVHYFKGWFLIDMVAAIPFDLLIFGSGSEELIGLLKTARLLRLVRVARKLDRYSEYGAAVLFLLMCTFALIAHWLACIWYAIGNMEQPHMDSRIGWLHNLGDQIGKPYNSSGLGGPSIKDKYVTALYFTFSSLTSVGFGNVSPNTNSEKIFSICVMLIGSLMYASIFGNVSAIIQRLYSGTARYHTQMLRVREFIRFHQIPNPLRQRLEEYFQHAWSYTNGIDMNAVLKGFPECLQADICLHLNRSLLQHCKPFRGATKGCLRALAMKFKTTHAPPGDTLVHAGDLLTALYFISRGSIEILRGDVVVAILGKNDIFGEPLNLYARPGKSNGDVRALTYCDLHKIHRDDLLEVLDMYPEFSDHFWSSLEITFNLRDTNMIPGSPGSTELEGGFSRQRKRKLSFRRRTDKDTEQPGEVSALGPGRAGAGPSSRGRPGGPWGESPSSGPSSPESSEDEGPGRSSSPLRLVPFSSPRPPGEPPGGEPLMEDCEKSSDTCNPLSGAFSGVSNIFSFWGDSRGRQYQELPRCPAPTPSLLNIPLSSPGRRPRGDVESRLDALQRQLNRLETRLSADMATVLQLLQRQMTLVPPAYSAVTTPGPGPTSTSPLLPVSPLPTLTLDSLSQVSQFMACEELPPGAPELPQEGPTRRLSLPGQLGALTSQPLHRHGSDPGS

[11] = biological target: Sodium channel protein type 5 subunit alpha (Homo sapiens, UniProt Q14524); assay: Inhibition of NaV1.5
[12] = Inhibition of L-type calcium channel
[13] = Half life in Sprague-Dawley rat at 2mg/kg, iv; format: ADME, organism-based; conditions: in vivo
Method in brief: (§1)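 Rats received a single 2 mg/kg intravenous dose. Half-life and clearance were determined, and volume of distribution (Vz) was calculated from the terminal phase.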

[14] = Clearance in Sprague-Dawley rat at 2mg/kg, iv; format: ADME, organism-based; conditions: in vivo; method in brief: as §1
Rattus norvegicus [15] = assay: Volume of distribution during terminal phase in Sprague-Dawley rat at 2 mg/kg, iv; format: ADME, organism-based; set-up: dose 2 mg/kg, route intravenous; conditions: in vivo; method in brief: as §1
[16] = Oral bioavailability in Sprague-Dawley rat at 2 mg/kg; format: ADME, organism-based; conditions: in vivo
[17] = Tmax in Sprague-Dawley rat at 2 mg/kg, po; format: ADME, organism-based; set-up: dose 2 mg/kg, route oral; conditions: in vivo
[18] = Activity at GABA(A) gated channel at 10 uM

Voltage-gated potassium channel, KQT; KCNQ2(Kv7.2)/KCNQ3(Kv7.3), sequence (O43526 whole entry): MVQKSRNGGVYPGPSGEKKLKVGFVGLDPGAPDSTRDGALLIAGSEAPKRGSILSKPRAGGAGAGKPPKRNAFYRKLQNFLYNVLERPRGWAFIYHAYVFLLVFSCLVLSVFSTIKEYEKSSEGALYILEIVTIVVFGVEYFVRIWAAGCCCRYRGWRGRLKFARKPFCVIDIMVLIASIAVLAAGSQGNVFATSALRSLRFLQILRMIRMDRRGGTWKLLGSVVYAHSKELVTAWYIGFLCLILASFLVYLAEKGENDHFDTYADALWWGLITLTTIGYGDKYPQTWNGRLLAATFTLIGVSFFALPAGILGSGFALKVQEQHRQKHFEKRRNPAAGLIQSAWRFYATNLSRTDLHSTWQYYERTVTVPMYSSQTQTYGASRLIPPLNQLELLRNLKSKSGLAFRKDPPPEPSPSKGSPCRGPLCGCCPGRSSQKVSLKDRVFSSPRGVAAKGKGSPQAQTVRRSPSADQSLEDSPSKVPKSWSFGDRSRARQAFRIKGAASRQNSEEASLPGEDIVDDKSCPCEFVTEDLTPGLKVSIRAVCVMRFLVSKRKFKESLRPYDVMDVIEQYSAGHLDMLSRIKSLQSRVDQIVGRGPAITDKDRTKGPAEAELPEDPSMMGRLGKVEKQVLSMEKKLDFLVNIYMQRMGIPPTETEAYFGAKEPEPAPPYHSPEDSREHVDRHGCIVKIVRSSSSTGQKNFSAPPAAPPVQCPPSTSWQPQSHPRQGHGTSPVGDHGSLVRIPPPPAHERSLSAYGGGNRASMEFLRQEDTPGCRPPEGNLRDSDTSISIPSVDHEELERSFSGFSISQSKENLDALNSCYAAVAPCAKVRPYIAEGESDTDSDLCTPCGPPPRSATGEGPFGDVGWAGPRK
Voltage-gated potassium channel, KQT; KCNQ2(Kv7.2)/KCNQ3(Kv7.3), sequence (O43525 whole entry): as the sequence (O43525 whole entry) above

SMILES	EC50 [1] [nM]	IC50 [2] [µM]	other results
O=C(Nc1ccc(Cl)nc1)c1ccc(F)c(F)c1	380	41	Activity (Rattus norvegicus [3]): Toxic; Activity (Cynomolgus monkey): Toxic; Activity (Rattus norvegicus [4]): Toxic; ED50 (Rattus norvegicus [5]): 1.5 mg/kg; ED50 (Rattus norvegicus [6]): 2.2 mg/kg
O=C(Nc1ccc(Cl)nc1)c1ccc(F)c(C(F)(F)F)c1	420	3.4	
CC(C)CSc1ccc(C(=O)Nc2ccc(Cl)nc2)cc1F	140	> 100	
O=C(Nc1ccc(Cl)nc1)c1ccc(S(=O)(=O)c2ccc(F)cc2)c(F)c1	70	> 100	
O=C(Nc1ccc(Cl)nc1)c1ccc(C(F)(F)F)cc1	320	2.9	
NS(=O)(=O)c1ccc(C(=O)Nc2ccc(Cl)nc2)cc1	> 10000		
O=C(Nc1ccc(Cl)nc1)c1ccc(NCCc2ccccc2)c(F)c1	180	> 100	
O=C(Nc1ccc(Cl)nc1)c1ccc(SCc2ccc(F)cc2)c(F)c1	1600	> 100	
O=C(Nc1cnc(Cl)nc1)c1cccc(F)c1	7200	> 100	EC50 [7]: 23 µM
CC(C)Sc1ccc(C(=O)Nc2ccc(Cl)nc2)cc1F	110	5.8	
N#Cc1ccc(C(=O)Nc2ccc(Cl)nc2)cc1F	1100	51	
O=C(Nc1ccc(Cl)nc1)c1ccc(S(=O)(=O)Cc2ccc(F)cc2)c(F)c1	160	> 100	
CCOc1ccc(C(=O)Nc2ccc(Cl)nc2)cc1F	570	> 100	
O=C(Nc1ccccc1)c1ccc(Cl)c(Cl)c1			EC50 [8]: > 10 µM
O=C(Nc1ccccn1)c1ccc(Cl)c(Cl)c1			EC50 [8]: > 10 µM
CC(C)CS(=O)(=O)c1ccc(C(=O)Nc2ccc(Cl)nc2)cc1F	260	54	
O=C(Nc1ccc(Cl)nc1)c1ccccc1F	> 10000		
O=C(Nc1ccc(Cl)nc1)c1ccc(F)c(Cl)c1	190	22	
N#Cc1cccc(C(=O)Nc2ccc(Cl)nc2)c1	> 10000		
O=C(Nc1ccc(Cl)nc1)c1ccc(Oc2ccccc2)c(F)c1	30	1.3	
O=C(Nc1ccc(Cl)nc1)c1ccc(Sc2ccc(F)cc2)c(F)c1	80	> 100	
O=C(Nc1ccc(Cl)nc1)c1cccc(Cl)c1	270	41	
O=C(Nc1ccc(Cl)nc1)c1cccc(C(F)(F)F)c1	390	5.8	
O=C(Nc1ccc(O)nc1)c1ccc(F)c(F)c1	> 10000		
O=C(Nc1ccc(Cl)nc1)c1cccc(F)c1F	> 10000		
O=C(Nc1ccc(Cl)nc1)c1ccccc1	1600	> 100	
O=C(Nc1ccc(F)nc1)c1ccc(F)c(F)c1	4800		
COc1ccc(NC(=O)c2ccc(F)c(F)c2)cn1	> 10000		

SMILES	EC50 [1] [nM]	IC50 [2] [µM]	other results
O=C(Nc1ccc(Cl)nc1)c1ccc(F)cc1	980	66	
O=C(Nc1ccc(NC2CC2)nc1)c1ccc(F)c(F)c1	2700		
O=C(Nc1ccc(N2CCOCC2)nc1)c1ccc(F)c(F)c1	7800		
O=C(Nc1ccc(Cl)nc1)c1ccc(Oc2ccccc2)cc1	10	1.9	
Cc1ccc(C(=O)Nc2cnc(Cl)nc2)cc1F	600	93	EC50 [7]: 10 µM
O=C(Nc1ccc(Cl)nc1)c1ccc(-c2ccccc2)cc1	260	> 30	
O=C(Nc1ccc(Cl)nc1)c1ccc(Cl)c(Cl)c1	670	17	
N#Cc1ccc(NC(=O)c2ccc(F)c(F)c2)cn1	10000		
Cc1ccc(C(=O)Nc2ccc(Cl)nc2)cc1F	280	33	
O=C(Nc1ccc(Cl)nc1)c1ccc(Cl)cc1		15	
O=C(Nc1cnc(Cl)nc1)c1ccc(F)c(F)c1	690	> 100	EC50 [7]: 14.3 µM; Ratio EC50 [9]: 20; IC50 [10]: > 30 µM; IC50 [11]: > 30 µM; IC50 [12]: > 30 µM; ED50 (Rattus norvegicus [5]): 1.5 mg/kg; ED50 (Rattus norvegicus [6]): < 1 mg/kg; half-life [13]: 72 min; clearance [14]: 17.3 mL/min/kg; Vz/F (Rattus norvegicus [15]): 1804 mL/kg; bioavailability [16]: 63%; Tmax [17]: 30 min; Activity [18]: inactive
O=C(Nc1ccncc1)c1ccc(Cl)c(Cl)c1			EC50 [8]: > 10 µM
COc1ccc(C(=O)Nc2ccc(Cl)nc2)cc1F	3200	> 100	
O=C(Nc1cnc(Cl)nc1)c1cccc(Cl)c1	1100	78	EC50 [7]: 14 µM
O=C(Nc1ccc(N2CCCC2)nc1)c1ccc(F)c(F)c1	480		
O=C(Nc1ccc(Cl)nc1)c1ccc(C(F)(F)F)c(F)c1	370	3.4	
CSc1ccc(NC(=O)c2ccc(F)c(F)c2)cn1	> 10000		
O=C(Nc1ccc(C(F)(F)F)nc1)c1ccc(F)c(F)c1	> 10000		
O=C(Nc1cccnc1)c1ccc(Cl)c(Cl)c1			EC50 [8]: 6 µM
Cc1ccc(NC(=O)c2ccc(F)c(F)c2)cn1	6800		
CC(C)Oc1ccc(C(=O)Nc2ccc(Cl)nc2)cc1F	170	> 100	
O=C(Nc1ccc(Cl)nc1)c1cccc(F)c1	1100	77	
O=C(Nc1cnc(Cl)nc1)c1cccc(C(F)(F)F)c1	4300	35	EC50 [7]: 28 µM
O=C(Nc1cnc(Cl)nc1)c1ccc(Cl)c(F)c1	410	49	EC50 [7]: 9 µM
O=C(Nc1ccc(Cl)nc1)c1ccc(Cl)c(F)c1	80	15	
Cc1ccc(C(=O)Nc2ccc(Cl)nc2)cc1C	690	> 100	
COc1cccc(C(=O)Nc2ccc(Cl)nc2)c1	5500		
